Several values for one entry are separate records, joined by “and”; a condition that tells them apart may be missing. Equal entries are not always repeated.
System: HEK-293T
Assay: Multiplex assay against HEK293T;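 as to Population Tubulin-Different-Phenotype (%): share of the cells with healthy nuclei that show this phenotype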
Format: toxicity, cell-based
Settings: human
In short: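 Live cells were stained at seeding with Hoechst33342, BioTracker Green Microtubule Cytoskeleton Dye, MitoTracker Red and Annexin V Alexa Fluor 680, then imaged on a CQ1 microscope at 37°C and 5% CO2 after compound addition. CellPathfinder machine-learning gating split cells into Hoechst high-intensity objects or normal cells. Normal cells were split into healthy, pyknosed or fragmented nuclei, and pyknosed cells into mitotic or apoptotic. Tubulin, mitochondrial-mass and membrane-permeability phenotypes are per cents of healthy-nucleus cells.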

[1] = 12 h, 1 µM, compound concentration 1 uM, replicate 1
[2] = 12 h, 1 µM, compound concentration 1 uM, replicate 2
[3] = 12 h, 10 µM, compound concentration 10 uM, replicate 1
[4] = 12 h, 10 µM, compound concentration 10 uM, replicate 2
[5] = 24 h, 1 µM, compound concentration 1 uM, replicate 1
[6] = 24 h, 1 µM, compound concentration 1 uM, replicate 2
[7] = 24 h, 10 µM, compound concentration 10 uM, replicate 1
[8] = 24 h, 10 µM, compound concentration 10 uM, replicate 2
[9] = 48 h, 10 µM, compound concentration 10 uM, replicate 1
[10] = 48 h, 10 µM, compound concentration 10 uM, replicate 2

CN[C@@H]1C[C@H]2O[C@@](C)([C@@H]1OC)n1c3ccccc3c3c4c(c5c6ccccc6n2c5c31)C(=O)NC4 [STAUROSPORINE]
Population Apoptotic (%) [1]: 27%
Population Fragmented Nuclei (%) [1]: 37%
Population Healthy Nuclei (%) [1]: 16%
Population Hoechst High Intensity Objects (%) [1]: 15%
Population Membrane Permeable-Phenotype (%) [1]: 16%
Population Mitochondria Different-Phenotype (%) [1]: 9%
Population Mitotic Cells (%) [1]: 72%
Population Normal (%) [1]: 84%
Population Pyknosed Nuclei (%) [1]: 46%
Population Tubulin-Different-Phenotype (%) [1]: 32%
Population Apoptotic (%) [2]: 9%
Population Fragmented Nuclei (%) [2]: 18%
Population Healthy Nuclei (%) [2]: 35%
Population Hoechst High Intensity Objects (%) [2]: 10%
Population Membrane Permeable-Phenotype (%) [2]: 12%
Population Mitochondria Different-Phenotype (%) [2]: 13%
Population Mitotic Cells (%) [2]: 90%
Population Normal (%) [2]: 89%
Population Tubulin-Different-Phenotype (%) [2]: 74%
Population Apoptotic (%) [3]: 31% and 93% and 82%
Population Fragmented Nuclei (%) [3]: 37% and 33% and 30%
Population Hoechst High Intensity Objects (%) [3]: 15% and 23% and 17%
Population Membrane Permeable-Phenotype (%) [3]: 20% and 15%
Population Normal (%) [3]: 84% and 76% and 82%
Population Pyknosed Nuclei (%) [3]: 48% and 65% and 66%
Population Tubulin-Different-Phenotype (%) [3]: 25% and 33% and 57%
Population Hoechst High Intensity Objects (%) [4]: 20% and 22% and 11%
Population Mitochondria Different-Phenotype (%) [4]: 23% and 35% and 18%
Population Normal (%) [4]: 79% and 77% and 88%
Population Pyknosed Nuclei (%) [4]: 52% and 55% and 35%
Population Apoptotic (%) [5]: 48%
Population Fragmented Nuclei (%) [5]: 35%
Population Healthy Nuclei (%) [5]: 17%
Population Hoechst High Intensity Objects (%) [5]: 15%
Population Membrane Permeable-Phenotype (%) [5]: 18%
Population Mitochondria Different-Phenotype (%) [5]: 16%
Population Mitotic Cells (%) [5]: 51%
Population Normal (%) [5]: 84%
Population Pyknosed Nuclei (%) [5]: 46%
Population Tubulin-Different-Phenotype (%) [5]: 29%
Population Apoptotic (%) [6]: 28%
Population Fragmented Nuclei (%) [6]: 16%
Population Healthy Nuclei (%) [6]: 30%
Population Hoechst High Intensity Objects (%) [6]: 14%
Population Membrane Permeable-Phenotype (%) [6]: 10%
Population Mitochondria Different-Phenotype (%) [6]: 25%
Population Mitotic Cells (%) [6]: 71%
Population Normal (%) [6]: 85%
Population Pyknosed Nuclei (%) [6]: 52%
Population Tubulin-Different-Phenotype (%) [6]: 73%
Population Apoptotic (%) [7]: 58% and 87% and 91%
Population Fragmented Nuclei (%) [7]: 37% and 33% and 27%
Population Hoechst High Intensity Objects (%) [7]: 19% and 21% and 24%
Population Normal (%) [7]: 80% and 75%
Population Pyknosed Nuclei (%) [7]: 46% and 65% and 70%
Population Fragmented Nuclei (%) [8]: 12% and 32%
Population Hoechst High Intensity Objects (%) [8]: 13% and 29% and 22%
Population Membrane Permeable-Phenotype (%) [8]: 12% and 14%
Population Mitochondria Different-Phenotype (%) [8]: 25% and 57% and 62%
Population Normal (%) [8]: 86% and 70% and 77%
Population Pyknosed Nuclei (%) [8]: 48% and 55% and 66%
Population Tubulin-Different-Phenotype (%) [8]: 86% and 61% and 87%
Population Apoptotic (%) [9]: 96% and 92%
Population Fragmented Nuclei (%) [9]: 36% and 37%
Population Healthy Nuclei (%) [9]: 0% and 1%
Population Hoechst High Intensity Objects (%) [9]: 22% and 19%
Population Membrane Permeable-Phenotype (%) [9]: 0%
Population Mitochondria Different-Phenotype (%) [9]: 100% and 80%
Population Mitotic Cells (%) [9]: 3% and 7%
Population Normal (%) [9]: 77% and 80%
Population Pyknosed Nuclei (%) [9]: 62%
Population Tubulin-Different-Phenotype (%) [9]: 100% and 60%
Population Apoptotic (%) [10]: 97% and 93%
Population Fragmented Nuclei (%) [10]: 23% and 21%
Population Healthy Nuclei (%) [10]: 19% and 17%
Population Hoechst High Intensity Objects (%) [10]: 21% and 26%
Population Membrane Permeable-Phenotype (%) [10]: 6% and 5%
Population Mitochondria Different-Phenotype (%) [10]: 66% and 73%
Population Mitotic Cells (%) [10]: 2% and 6%
Population Normal (%) [10]: 73%
Population Pyknosed Nuclei (%) [10]: 57% and 61%
Population Tubulin-Different-Phenotype (%) [10]: 72% and 84%
